Assay results published in ChEMBL document CHEMBL2177085 (J Med Chem, 2012).

Legend:
MKN-45 [1] = test: Cytotoxic activity against human MKN45 cells assessed as cell viability at 20 uM incubated for 5 days by MTT assay; assay type: functional; details: MKN-45, 120 h, read-out: Activity
Procedure, shortened: (§1)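 MTT viability: exponentially growing cells, 10 000 viable cells/well in RPMI plated overnight, then exposed to test compounds for 3 days (HT-29, Molm-14) or 5 days (Mkn-45) at 37 °C, 5% CO2. MTT added for 4 h, then SDS/HCl solubilization overnight and absorbance read at 562 nm. Viability is expressed relative to untreated cells (100%). Triplicate.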

MKN-45 [2] = test: Cytotoxic activity against human MKN45 cells assessed as cell viability at 50 uM incubated for 5 days by MTT assay; assay type: functional; details: MKN-45, 120 h, read-out: Activity; procedure, shortened: as §1
MKN-45 [3] = test: Induction of apoptosis in human MKN45 assessed as accumulation at subG1 phase at 5 uM incubated for 7 days by flow cytometry (reference value: 10.9 +/- 3.2%); assay type: functional
MKN-45 [4] = test: Cytotoxic activity against human MKN45 cells assessed as cell viability at 10 uM incubated for 5 days by MTT assay; assay type: functional; details: MKN-45, 120 h, read-out: Activity; procedure, shortened: as §1
HT-29 [5] = test: Cytotoxic activity against human HT-29 cells assessed as cell viability at 52 uM incubated for 3 days by MTT assay; assay type: functional; details: HT-29, 72 h, read-out: Activity; procedure, shortened: as §1
HT-29 [6] = test: Cytotoxic activity against human HT-29 cells assessed as cell viability at 26 uM incubated for 3 days by MTT assay; assay type: functional; details: HT-29, 72 h, read-out: Activity; procedure, shortened: as §1
HT-29 [7] = test: Cytotoxic activity against human HT-29 cells assessed as cell viability at 2.6 uM incubated for 3 days by MTT assay; assay type: functional; details: HT-29, 72 h, read-out: Activity; procedure, shortened: as §1
MKN-45 [8] = test: Induction of apoptosis in human MKN45 assessed as accumulation at subG1 phase at 1 uM incubated for 7 days by flow cytometry (reference value: 10.9 +/- 3.2%); assay type: functional
MKN-45 [9] = test: Induction of apoptosis in human MKN45 assessed as accumulation at subG1 phase at 15 uM incubated for 7 days by flow cytometry (reference value: 10.9 +/- 3.2%); assay type: functional
HT-29 [10] = test: Cytotoxic activity against human HT-29 cells assessed as cell viability at 7.9 uM incubated for 3 days by MTT assay; assay type: functional; details: HT-29, 72 h, read-out: Activity
Procedure, shortened: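 HT-29 cells in exponential growth were seeded at 10 000 viable cells per well in RPMI and left overnight. They were then exposed to compound for 3 days at 37 °C under 5% CO₂. MTT was added for 4 h, followed by overnight solubilisation in 10% SDS/0.01 M HCl and absorbance at 562 nm. Viability is expressed as % of untreated cells (100%), in triplicate.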

MKN-45 [11] = test: Cytotoxic activity against human MKN45 cells assessed as cell viability at 1 uM incubated for 5 days by MTT assay; assay type: functional; details: MKN-45, 120 h, read-out: Activity; procedure, shortened: as §1
MKN-45 [12] = test: Cytotoxic activity against human MKN45 cells assessed as cell viability at 5 uM incubated for 5 days by MTT assay; assay type: functional; details: MKN-45, 120 h, read-out: Activity; procedure, shortened: as §1
MKN-45 [13] = test: Induction of apoptosis in human MKN45 assessed as accumulation at subG1 phase at 10 uM incubated for 7 days by flow cytometry (reference value: 10.9 +/- 3.2%); assay type: functional
MKN-45 [14] = test: Induction of apoptosis in human MKN45 assessed as accumulation at subG1 phase at 20 uM incubated for 7 days by flow cytometry (reference value: 10.9 +/- 3.2%); assay type: functional
[15] = Inhibition of angiogenesis in chick embryo model assessed as reduction in vessel growth at 26 nM incubated for 24 hrs; assay type: functional, Gallus gallus
Procedure, shortened: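 White leghorn eggs incubated at 37.5 °C, 62% humidity. At 70 h, albumen removed and shell windowed. From 75 h, 15 agarose pellets (from a 26 mM DMSO stock in 2% agarose; final concentration 26 nM) placed on the area vasculosa.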

MKN-45 [16] = test: Cytotoxic activity against human MKN45 cells assessed as cell viability at 0.5 uM incubated for 5 days by MTT assay; assay type: functional; details: MKN-45, 120 h, read-out: Activity; procedure, shortened: as §1
HT-29 [17] = test: Induction of apoptosis in human HT-29 assessed as accumulation at subG1 phase at 1.18 uM incubated for 7 days by flow cytometry (reference value: 3.4 +/- 0.9%); assay type: functional
Procedure, shortened: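 HT-29 cells, 1.5 × 10⁵ per well, plated overnight, then exposed for 7 days to irinotecan at 1.18 μM, alone or with 7.9 μM test compound. Cells were trypsinized and stained for 1 h at 4 °C in PI buffer (sodium citrate, Triton X-100, PI). Sub-G1 fraction measured by flow cytometry (Nicoletti method). Drug-free control used as baseline. Triplicate.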

HUVEC [18] = test: Induction of apoptosis in human HUVEC assessed as accumulation at subG1 phase at 2.6 uM incubated for 4 days by flow cytometry (reference value: 15.4 +/- 1.5%); assay type: functional
[19] = molecular target: T1, Receptor-type tyrosine-protein kinase FLT3 (Homo sapiens, UniProt P36888); test: Inhibition of FLT3
T1 sequence (P36888 whole entry): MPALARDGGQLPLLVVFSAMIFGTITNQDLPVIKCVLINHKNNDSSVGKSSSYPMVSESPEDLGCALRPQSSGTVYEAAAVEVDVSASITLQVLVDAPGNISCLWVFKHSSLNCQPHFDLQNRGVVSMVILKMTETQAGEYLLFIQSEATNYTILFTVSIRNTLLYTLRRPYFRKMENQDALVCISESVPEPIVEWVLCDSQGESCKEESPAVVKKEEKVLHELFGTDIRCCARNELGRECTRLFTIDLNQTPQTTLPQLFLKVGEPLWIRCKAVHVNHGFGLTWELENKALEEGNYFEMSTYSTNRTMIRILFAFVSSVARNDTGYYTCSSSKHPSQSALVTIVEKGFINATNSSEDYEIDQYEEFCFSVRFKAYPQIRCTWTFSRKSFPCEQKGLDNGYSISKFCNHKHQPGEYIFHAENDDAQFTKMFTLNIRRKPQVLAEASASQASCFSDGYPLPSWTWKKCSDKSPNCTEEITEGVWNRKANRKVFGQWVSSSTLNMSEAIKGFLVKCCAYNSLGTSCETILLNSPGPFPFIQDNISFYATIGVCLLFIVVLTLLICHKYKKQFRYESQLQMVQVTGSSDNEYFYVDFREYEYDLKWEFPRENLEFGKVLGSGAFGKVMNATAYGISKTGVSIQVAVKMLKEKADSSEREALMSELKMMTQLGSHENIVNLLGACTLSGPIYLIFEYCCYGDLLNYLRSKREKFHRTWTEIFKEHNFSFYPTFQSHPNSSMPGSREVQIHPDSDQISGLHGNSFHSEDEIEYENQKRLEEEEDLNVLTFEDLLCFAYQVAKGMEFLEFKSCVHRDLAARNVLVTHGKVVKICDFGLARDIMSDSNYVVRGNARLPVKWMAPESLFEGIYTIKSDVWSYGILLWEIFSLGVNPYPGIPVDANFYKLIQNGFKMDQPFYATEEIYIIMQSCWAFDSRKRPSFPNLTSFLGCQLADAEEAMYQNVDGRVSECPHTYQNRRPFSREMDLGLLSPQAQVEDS
Procedure, shortened: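 Run as an outsourced kinase profiling service (Millipore IC50 Profiler), with the protocol referred to the provider. Gives IC50 values and residual activity at 10 μM test compound. Compounds tested in duplicate.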

[20] = molecular target: Vascular endothelial growth factor receptor 2 (Homo sapiens, UniProt P35968); test: Inhibition of VEGFR2
Procedure, shortened: (§2)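 IC50 determined by a commercial kinase profiling service (Millipore IC50 Profiler); duplicate testing.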

[21] = molecular target: Glycogen synthase kinase-3 beta (Homo sapiens, UniProt P49841); test: Inhibition of GSK3beta; procedure, shortened: as §2
HUVEC [22] = test: Induction of apoptosis in human HUVEC assessed as accumulation at subG1 phase at 0.79 uM incubated for 4 days by flow cytometry (reference value: 15.4 +/- 1.5%); assay type: functional

Vascular endothelial growth factor receptor 2, sequence (P35968 whole entry): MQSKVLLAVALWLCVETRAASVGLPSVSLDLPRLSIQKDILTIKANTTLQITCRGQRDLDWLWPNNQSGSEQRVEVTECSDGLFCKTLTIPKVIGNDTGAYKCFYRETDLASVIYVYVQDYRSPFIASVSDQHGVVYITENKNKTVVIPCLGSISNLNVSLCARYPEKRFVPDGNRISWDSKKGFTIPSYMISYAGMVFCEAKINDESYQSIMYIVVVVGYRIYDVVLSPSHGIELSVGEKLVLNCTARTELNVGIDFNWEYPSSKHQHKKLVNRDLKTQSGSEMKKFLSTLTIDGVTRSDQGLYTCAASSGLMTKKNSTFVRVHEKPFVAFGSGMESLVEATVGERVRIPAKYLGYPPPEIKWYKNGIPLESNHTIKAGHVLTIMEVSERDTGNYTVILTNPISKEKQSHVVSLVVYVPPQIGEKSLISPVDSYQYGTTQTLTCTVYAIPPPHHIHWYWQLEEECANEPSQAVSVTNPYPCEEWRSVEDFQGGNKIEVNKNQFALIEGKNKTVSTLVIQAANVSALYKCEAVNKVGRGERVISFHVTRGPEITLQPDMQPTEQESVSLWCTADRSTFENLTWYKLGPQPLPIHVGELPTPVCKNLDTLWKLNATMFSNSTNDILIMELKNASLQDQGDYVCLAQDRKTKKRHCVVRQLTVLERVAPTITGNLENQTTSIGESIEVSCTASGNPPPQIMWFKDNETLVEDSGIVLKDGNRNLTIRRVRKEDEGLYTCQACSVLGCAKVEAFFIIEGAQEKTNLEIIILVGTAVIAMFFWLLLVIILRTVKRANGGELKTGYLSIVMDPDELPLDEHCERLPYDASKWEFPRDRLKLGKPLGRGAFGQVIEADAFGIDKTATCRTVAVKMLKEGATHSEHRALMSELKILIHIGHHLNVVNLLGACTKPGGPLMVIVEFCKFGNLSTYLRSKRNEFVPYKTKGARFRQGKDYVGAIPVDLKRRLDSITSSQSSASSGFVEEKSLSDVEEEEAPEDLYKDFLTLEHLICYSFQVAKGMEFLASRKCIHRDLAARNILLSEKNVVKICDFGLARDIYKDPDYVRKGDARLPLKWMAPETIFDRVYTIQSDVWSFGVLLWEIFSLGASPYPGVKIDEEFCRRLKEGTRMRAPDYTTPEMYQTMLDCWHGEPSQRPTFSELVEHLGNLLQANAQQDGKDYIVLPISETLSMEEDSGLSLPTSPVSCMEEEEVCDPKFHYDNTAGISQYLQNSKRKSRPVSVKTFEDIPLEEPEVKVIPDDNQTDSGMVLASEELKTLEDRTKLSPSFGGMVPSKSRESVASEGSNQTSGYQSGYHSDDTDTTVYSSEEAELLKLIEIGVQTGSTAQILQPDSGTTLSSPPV
Glycogen synthase kinase-3 beta, sequence (P49841 whole entry): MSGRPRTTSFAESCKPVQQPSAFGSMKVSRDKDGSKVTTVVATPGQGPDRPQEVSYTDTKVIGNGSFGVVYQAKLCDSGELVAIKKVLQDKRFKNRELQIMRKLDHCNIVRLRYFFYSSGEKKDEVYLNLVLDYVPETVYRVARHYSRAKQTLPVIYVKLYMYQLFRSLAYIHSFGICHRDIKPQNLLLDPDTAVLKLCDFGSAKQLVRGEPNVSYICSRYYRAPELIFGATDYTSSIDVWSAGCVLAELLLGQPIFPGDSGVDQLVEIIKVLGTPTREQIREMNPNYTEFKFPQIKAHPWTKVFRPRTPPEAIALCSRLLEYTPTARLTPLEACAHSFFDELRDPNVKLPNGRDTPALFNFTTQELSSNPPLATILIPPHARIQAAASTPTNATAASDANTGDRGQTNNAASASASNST

`COc1cc(OC)cc(C2=C(c3c[nH]c4ncccc34)C(=O)NC2=O)c1` showed a viability at 20 µM (MKN-45 [1]) of 62.1%, a viability at 50 µM (MKN-45 [2]) of 59.4% and an Activity (MKN-45 [3]) of 24.8%. It also gave a viability at 10 µM (MKN-45 [4]) of 57%, a viability at 52 µM (HT-29 [5]) of 40.5% and a viability at 26 µM (HT-29 [6]) of 43%. For the same compound, the viability at 2.6 µM (HT-29 [7]) was 54.3%, the Activity (MKN-45 [8]) was 12.7% and the Activity (MKN-45 [9]) was 45.8%. The viability at 7.9 µM (HT-29 [10]) was 49.2%, the viability at 1 µM (MKN-45 [11]) was 118% and the viability at 5 µM (MKN-45 [12]) was 60.4%. The Activity (MKN-45 [13]) was 31.8%, the Activity (MKN-45 [14]) was 55.7% and the “inhibition (INH)” value [15] was 25%. It also gave a viability at 0.5 µM (MKN-45 [16]) of 118%.
`CCc1c2c(nc3ccc(OC(=O)N4CCC(N5CCCCC5)CC4)cc13)-c1cc3c(c(=O)n1C2)COC(=O)[C@]3(O)CC` [IRINOTECAN] showed an Activity (HT-29 [17]) of 18.3%.
For `COc1cc(C2=C(c3c[nH]c4ccncc34)C(=O)NC2=O)cc(OC)c1OC`, the viability at 20 µM (MKN-45 [1]) was 89.4%, the viability at 50 µM (MKN-45 [2]) was 82.5% and the Activity (HUVEC [18]) was 46.3%. For the same compound, the Activity (MKN-45 [3]) was 15.7%, the IC50 [19] was ≥ 3000 nM and the viability at 10 µM (MKN-45 [4]) was 98.6%. It also gave a viability at 52 µM (HT-29 [5]) of 47.4%, a viability at 26 µM (HT-29 [6]) of 56.5% and an IC50 [20] of 590 nM. The viability at 2.6 µM (HT-29 [7]) was 90.8%, the Activity (MKN-45 [8]) was 8.8% and the Activity (MKN-45 [9]) was 25.7%. For the same compound, the viability at 7.9 µM (HT-29 [10]) was 61.5%, the viability at 1 µM (MKN-45 [11]) was 100% and the IC50 [21] was 40 nM. It also gave a viability at 5 µM (MKN-45 [12]) of 99%, an Activity (MKN-45 [13]) of 21.5% and an Activity (MKN-45 [14]) of 31.6%. For the same compound, the Activity (HUVEC [22]) was 31.3%, the “inhibition (INH)” value [15] was 40% and the viability at 0.5 µM (MKN-45 [16]) was 99.1%.
